The values that follow come from ChEMBL document CHEMBL1150214, “Isolation, synthesis, and structure-activity relationships of bioactive benzoquinones from Miconia lepidota from the Suriname rainforest” (J Nat Prod, 2001).

Values after ≈ are worked out from the molar mass of the structure shown. Some results are limits rather than exact numbers.

A word on the IC50: it is the concentration needed to halve the response being measured. High values mean weaker potency in that assay, low ones greater potency in that assay.

The subject of experiment [1] is Saccharomyces cerevisiae. The experiment in a line: Antifungal activity against Saccharomyces cerevisiae 1138 assessed as concentration required to generate kill-zone of 12 mm in diameter after 48 hrs. Format: functional. The procedure, abridged:
(§1)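 Mutant S. cerevisiae strains on an agar-based gel, incubated 48 h with samples. Inhibition zones measured; IC12 (µg/mL) is the concentration producing a 12 mm diameter kill zone. Values with standard deviations come from three separate experiments.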

The subject of experiment [2] is Saccharomyces cerevisiae. The experiment in a line: Antifungal activity against Saccharomyces cerevisiae 1140 assessed as concentration required to generate kill-zone of 12 mm in diameter after 48 hrs. Format: functional. The gist of the method:
as §1

Experiment [3] deals with Saccharomyces cerevisiae. The experiment is described as follows: Antifungal activity against Saccharomyces cerevisiae 7 assessed as concentration required to generate kill-zone of 12 mm in diameter. The format is functional. The procedure, abridged: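 Mutant S. cerevisiae Sc-7 on an agar-based gel, incubated […] with samples. Kill-zone diameters measured; IC12 (µg/mL) is the concentration giving a 12 mm zone. Standard deviations come from three separate experiments.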

In experiment [4] the test system is M109. The experiment is described as follows: Cytotoxicity against mouse M109 cells. Format: functional, cell-based. The procedure, abridged:
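In vitro antitumor cytotoxicity in murine Madison Lung Carcinoma (M109) cells, run at Bristol-Myers Squibb; value given as IC50 in µg/mL.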

The test system of experiment [5] is A2780. The experiment is described as follows: Cytotoxicity against human A2780 cells. The format is functional, cell-based.
The subject of experiment [6] is Saccharomyces cerevisiae. The experiment in a line: Antifungal activity against Saccharomyces cerevisiae 1353 assessed as concentration required to generate kill-zone of 12 mm in diameter after 48 hrs.

Turning to NYSTATIN, the figures for the Activity in experiment [1] and in experiment [2] were 14 µg/mL and 13 µg/mL, respectively.

As to `CCCCCC1=CC(=O)C=C(OC)C1=O` [Primin], the Activity in experiment [3] worked out at 48 µg/mL; in experiment [1] it was 240 µg/mL; in experiment [2] it was 170 µg/mL; in experiment [6] it was 285 µg/mL. Besides, the IC50 came out at 10 µg/mL (≈ 48 µM) in experiment [4] and 2.9 µg/mL (≈ 13.9 µM) in experiment [5].

Regarding `COC1=CC(=O)C=C(Cc2ccccc2)C1=O`, the Activity in experiment [3] came to 180 µg/mL; in experiment [1], 460 µg/mL; in experiment [2], 420 µg/mL; in experiment [6], 590 µg/mL.

Regarding `CCCCC1=CC(=O)C=C(OC)C1=O`, the Activity worked out at 80 µg/mL in experiment [3], 220 µg/mL in experiment [1], 150 µg/mL in experiment [2] and 210 µg/mL in experiment [6]. Moreover, in experiment [5], the 50% inhibitory concentration (IC50) was 3.2 µg/mL (≈ 16.5 µM).

Consider `CCCCCCCC1=CC(=O)C=C(OC)C1=O`, for which the Activity was 16 µg/mL in experiment [3], 120 µg/mL in experiment [1], 130 µg/mL in experiment [2] and 220 µg/mL in experiment [6]. The IC50 in experiment [4] turned out to be 10 µg/mL (≈ 42.3 µM); in experiment [5], 7.9 µg/mL (≈ 33.4 µM).

As to `COC1=CC(=O)C=C(C)C1=O`, the Activity is 530 µg/mL in experiment [3], 580 µg/mL in experiment [1], 630 µg/mL in experiment [2] and 830 µg/mL in experiment [6].

With `CCCCCCCCCCCCCCCCCCCC1=CC(=O)C=C(OC)C1=O`, the Activity in experiment [3], in experiment [1], in experiment [2] and in experiment [6] was over 2000 µg/mL throughout.

As to `CCC1=CC(=O)C=C(OC)C1=O`, the Activity in experiment [3] is 220 µg/mL; in experiment [1], 200 µg/mL; in experiment [2], 140 µg/mL; in experiment [6], 233 µg/mL.

Turning to `CCCCC(O)C1=CC(=O)C=C(OC)C1=O` (centres undefined), the Activity in experiment [3] was determined as 438 µg/mL; in experiment [1], 536 µg/mL; in experiment [2], 430 µg/mL; in experiment [6], 577 µg/mL.

Regarding `CCCCCCCCCCC1=CC(=O)C=C(OC)C1=O`, the Activity in experiment [3] worked out at 3 µg/mL; in experiment [1], 380 µg/mL; in experiment [2] it was 380 µg/mL; in experiment [6], 380 µg/mL. The compound further gave an IC50 in experiment [4] of 10 µg/mL (≈ 35.9 µM).
